# Source: ChEMBL document CHEMBL1145518, “Potent immune-modulating and anticancer effects of NKT cell stimulatory glycolipids” (2007)
# Activity calls are given as the source filed them. The rule behind the calls is not given here.
# Legend:
# [1] = Induction of IFN-gamma secretion in human CD161+ CD3+ NKT cells at 10 ug/ml after 18 hrs relative to basal level; assay type: functional
# Method in brief: (§1)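 Human Vα24i NKT cell lines were expanded for 10 days on irradiated (3,000 rad) autologous immature DCs with 10 units/ml IL-2. The cells (1 × 10^5) were cocultured with 5 × 10^4 irradiated immature CD14+ DCs plus glycolipid at 10 μg/ml. Supernatants were collected at 18 h and read on a 22-plex Luminex bead panel. Triplicates, mean ± SD.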
# [2] = Induction of IL2 secretion in human CD161+ CD3+ NKT cells at 10 ug/ml after 18 hrs relative to basal level; assay type: functional; method in brief: as §1
# [3] = Induction of IL12p70 secretion in human CD161+ CD3+ NKT cells at 10 ug/ml after 18 hrs relative to basal level; assay type: functional; method in brief: as §1
# [4] = Induction of MIPalpha secretion in human CD161+ CD3+ NKT cells at 10 ug/ml after 18 hrs relative to basal level; assay type: functional; method in brief: as §1
# [5] = Induction of MCP1 secretion in human CD161+ CD3+ NKT cells at 10 ug/ml after 18 hrs relative to basal level; assay type: functional; method in brief: as §1
# [6] = Induction of TNFalpha secretion in human CD161+ CD3+ NKT cells at 10 ug/ml after 18 hrs relative to basal level; assay type: functional; method in brief: as §1
# Mus musculus [7] = experiment: Increase in CD8/CD4 T cell ratio in BALB/c mouse at 2 ug, iv after 72 hrs by flow cytometry; assay type: functional, organism-based
# TC1 = experiment: Antitumor activity in TC1 cells xenografted C57BL/6 mouse assessed as suppression of tumor growth at 2 ug, iv; assay type: functional, cell-based
# Method in brief: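 C57BL/6 mice (n = 5/group) were inoculated i.v. with TC-1 lung cancer cells. They were then treated i.v. with 2 μg glycolipid per mouse, or 100 μl of 1% DMSO, twice weekly for 4 weeks. Kaplan–Meier survival and body weight were followed, with tumor-free mice as an additional control.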
# 4T1 = experiment: Antitumor activity in mouse 4T1 cells xenografted BALB/c mouse assessed as suppression of tumor growth at 2 ug, iv; assay type: functional, cell-based
# Method in brief: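 BALB/c mice (n = 6) were inoculated s.c. with 4T1 breast cancer cells. From day 3 they were treated i.v. with glycolipid or vehicle twice weekly for 4 weeks. Tumor volume was recorded every 3 days for 1 month, and survival was monitored up to 54 days.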
# Mus musculus [8] = experiment: Induction of IFN-gamma secretion in BALB/c mouse serum at 2 ug, iv after 18 hrs relative to control; assay type: functional
# Method in brief: (§2)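 BALB/c mice received an i.v. injection of 100 μl of glycolipid diluted to 20 μg/ml in saline from DMSO stock, with 1% DMSO as vehicle. Serum cytokines/chemokines were measured at 2 and 18 h after injection.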
# Mus musculus [9] = experiment: Induction of IL1-beta secretion in BALB/c mouse serum at 2 ug, iv after 18 hrs relative to control; assay type: functional; method in brief: as §2
# Mus musculus [10] = experiment: Induction of IL2 secretion in BALB/c mouse serum at 2 ug, iv after 2 hrs relative to control; assay type: functional; method in brief: as §2
# Mus musculus [11] = experiment: Induction of IL12p70 secretion in BALB/c mouse serum at 2 ug, iv after 18 hrs relative to control; assay type: functional; method in brief: as §2
# Mus musculus [12] = experiment: Induction of IL12p40 secretion in BALB/c mouse serum at 2 ug, iv after 18 hrs relative to control; assay type: functional; method in brief: as §2
# Mus musculus [13] = experiment: Induction of RANTES secretion in BALB/c mouse serum at 2 ug, iv after 2 hrs relative to control; assay type: functional; method in brief: as §2
# Mus musculus [14] = experiment: Induction of MCP1 secretion in BALB/c mouse serum at 2 ug, iv after 2 hrs relative to control; assay type: functional; method in brief: as §2
# Mus musculus [15] = experiment: Induction of KC secretion in BALB/c mouse serum at 2 ug, iv after 2 hrs relative to control; assay type: functional; method in brief: as §2
# Mus musculus [16] = experiment: Induction of IL3 secretion in BALB/c mouse serum at 2 ug, iv after 2 hrs relative to control; assay type: functional; method in brief: as §2
# Mus musculus [17] = experiment: Induction of IL4 secretion in BALB/c mouse serum at 2 ug, iv after 2 hrs relative to control; assay type: functional; method in brief: as §2
# Mus musculus [18] = experiment: Induction of IL6 secretion in BALB/c mouse serum at 2 ug, iv after 2 hrs relative to control; assay type: functional; method in brief: as §2
# Mus musculus [19] = experiment: Induction of IL10 secretion in BALB/c mouse serum at 2 ug, iv after 18 hrs relative to control; assay type: functional; method in brief: as §2
# Mus musculus [20] = experiment: Induction of IL13 secretion in BALB/c mouse serum at 2 ug, iv after 2 hrs relative to control; assay type: functional; method in brief: as §2
# [21] = Induction of GM-CSF secretion in human CD161+ CD3+ NKT cells at 10 ug/ml after 18 hrs relative to basal level; assay type: functional; method in brief: as §1
# [22] = Induction of IL15 secretion in human CD161+ CD3+ NKT cells at 10 ug/ml after 18 hrs relative to basal level; assay type: functional; method in brief: as §1
# [23] = Induction of IL6 secretion in human CD161+ CD3+ NKT cells at 10 ug/ml after 18 hrs relative to basal level; assay type: functional; method in brief: as §1
# [24] = Induction of IL10 secretion in human CD161+ CD3+ NKT cells at 10 ug/ml after 18 hrs relative to basal level; assay type: functional; method in brief: as §1
# [25] = Induction of IL13 secretion in human CD161+ CD3+ NKT cells at 10 ug/ml after 18 hrs relative to basal level; assay type: functional; method in brief: as §1
# HeLa [26] = experiment: Activation of TCR in human HeLa cells overexpressing CD1d assessed as increase in CD3epsilon phosphorylation; assay type: cell-based
# Method in brief: (§3)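 Human HeLa, HeLa-CD1d or autologous immature DCs were loaded with glycolipid at 10 μg/ml, or DMSO, for 2 h. Then 3 × 10^5 naïve CD161+/CD3+ NKT cells were added; these were bead-isolated and kept in 100 units/ml IL-2. After 5–10 min the cells were washed and lysed at 4°C. Phospho-CD3ε, ERK1/2 (Thr-185/Tyr-187) and CREB (Ser-133) were read by Luminex bead assay as median fluorescence normalized to total protein, expressed as fold over 1% DMSO.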
# dendritic [27] = experiment: Activation of TCR in human immature dendritic cells assessed as increase in CD3epsilon phosphorylation; assay type: cell-based; method in brief: as §3
# dendritic [28] = experiment: Activation of TCR in human immature dendritic cells assessed as increase in ERK1/2 phosphorylation; assay type: cell-based; method in brief: as §3
# HeLa [29] = experiment: Activation of TCR in human HeLa cells overexpressing CD1d assessed as increase in CREB phosphorylation; assay type: cell-based; method in brief: as §3
# dendritic [30] = experiment: Activation of TCR in human immature dendritic cells assessed as increase in CREB phosphorylation; assay type: cell-based; method in brief: as §3
# Mus musculus [31] = experiment: Activation of dendritic cells in BALB/c mouse at 2 ug, iv after 72 hrs by flow cytometry; assay type: functional, organism-based
# Method in brief: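 BALB/c mice (n = 4/group) were given 100 μl of glycolipid at 20 μg/ml in saline i.v., or 100 μl of 1% DMSO. Spleens were harvested after 72 h and splenocyte subsets counted by flow cytometry: mature DCs as CD11c+/CD80+/CD86+, activated NK as U5A2-13Ag+/CD3−/CD69+, activated NKT as U5A2-13Ag+/CD3+/CD69+. Assays were run in duplicate, mean ± SD.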
SMILES,Activity [1],Activity [2],Activity [3],Activity [4],Activity [5],Activity [6],Activity (Mus musculus [7]),Activity (TC1),Activity (4T1),Activity (Mus musculus [8]),Activity (Mus musculus [9]),Activity (Mus musculus [10]),Activity (Mus musculus [11]),Activity (Mus musculus [12]),Activity (Mus musculus [13]),Activity (Mus musculus [14]),Activity (Mus musculus [15]),Activity (Mus musculus [16]),Activity (Mus musculus [17]),Activity (Mus musculus [18]),other results
CCCCCCCCCCCCCCCCCCCCCCCCCC(=O)N[C@@H](CO[C@H]1O[C@H](CO)[C@H](O)[C@H](O)[C@H]1O)[C@H](O)[C@H](O)CCCCCCCCCCCCCC [RGI-7000],3.4,2.3,1.8,2.9,0.9,7.7,Active,Active,Active,300,7.8,58.9,3.2,2.8,2.6,18.7,30.5,3,240,5.5,Activity (Mus musculus [19]): 3.6; Activity (Mus musculus [20]): 15.1; Activity [21]: 3.5; Activity [22]: 2.6; Activity [23]: 1.8; Activity [24]: 1.2; Activity [25]: 1.8; Activity (HeLa [26]): 7.3; Activity (dendritic [27]): 10.8; Activity (dendritic [28]): 30; Activity (HeLa [29]): 32; Activity (dendritic [30]): 68; Activity (Mus musculus [31]): Active
CCCCCCCCCCCCCCCCCCCCCCCCCC(=O)N[C@@H](CO[C@H]1O[C@H](CO)[C@H](O)[C@H](O)[C@H]1O)[C@H](O)[C@H](O)CCc1ccccc1,6.6,2.8,3.2,3.6,2,7.6,Active,Active,Active,122.5,3.4,75.3,6.6,3.5,2.1,32.9,19.2,38.8,115,6.3,Activity (Mus musculus [19]): 2.2; Activity (Mus musculus [20]): 12.6; Activity [21]: 4.3; Activity [22]: 2.3; Activity [23]: 2.8; Activity [24]: 1.2; Activity [25]: 2.3; Activity (HeLa [26]): 7.3; Activity (dendritic [27]): 17.3; Activity (dendritic [28]): 35; Activity (HeLa [29]): 41; Activity (dendritic [30]): 158; Activity (Mus musculus [31]): Active
